The record followed here is ChEMBL document CHEMBL4229377, “Design, synthesis and bioevaluation of 1,2,3,9-tetrahydropyrrolo[2,1-b]quinazoline-1-carboxylic acid derivatives as potent neuroprotective agents” (Eur J Med Chem, 2018).

Data set [1] can be described thus: Clearance in human liver microsomes at 10 uM preincubated for 10 mins followed by NADPH addition and measured up to 60 mins. It counts as ADME, microsome. Particulars: read-out: CLH. The essentials:
(§1)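 Human liver microsomes were incubated for 60 min with an NADPH regenerating system to derive T1/2 and CL (µL/min/mg). A no-cofactor sample, with buffer replacing NADPH, was run alongside over 60 min to give % parent remaining.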

Data set [2] deals with SH-SY5Y. In words: Neuroprotective activity against NMDA-induced cell damage in human SH-SY5Y cells assessed as cell viability at 0.1 uM preincubated for 6 hrs followed by NMDA addition and measured after 30 mins by MTT assay (reference value: 58.7 +/- 2.3%). Particulars: read-out: Activity. The data set is classed as functional.
Data set [3] concerns SH-SY5Y. Nature of the data set: Neuroprotective activity against NMDA-induced cell damage in human SH-SY5Y cells assessed as cell viability at 10 uM preincubated for 6 hrs followed by NMDA addition and measured after 30 mins by MTT assay (reference value: 58.7 +/- 2.3%). The data set is classed as functional. The conditions noted are these: read-out: Activity.
The nature of data set [4]: Metabolic stability in human liver microsomes assessed as parent compound remaining at 10 uM after 60 mins in absence of NADPH. It counts as ADME, microsome. Particulars: read-out: Stability. The essentials:
as §1

The subject of data set [5] is SH-SY5Y. In words: Neuroprotective activity against NMDA-induced cell damage in human SH-SY5Y cells assessed as cell viability at 100 uM preincubated for 6 hrs followed by NMDA addition and measured after 30 mins by MTT assay (reference value: 58.7 +/- 2.3%).
The subject of data set [6] is SH-SY5Y. In words: Neuroprotective activity against NMDA-induced cell damage in human SH-SY5Y cells assessed as cell viability at 1 uM preincubated for 6 hrs followed by NMDA addition and measured after 30 mins by MTT assay (reference value: 58.7 +/- 2.3%). The data set is classed as functional. Particulars: read-out: Activity.
For data set [7], the target named is Glutamate receptor ionotropic, NMDA 2B (Homo sapiens) (UniProt Q13224). Nature of the data set: Antagonist activity at NR2B NMDA receptor in human SH-SY5Y cells assessed as inhibition of NMDA-induced decrease in ERK1/2 phosphorylation at 0.1 to 10 uM preincubated for 6 hrs followed by NMDA addition and measured after 30 mins by Western blot analysis. It counts as cell-based. Summed up:
(§2)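 SH-SY5Y lysates were analysed by Western blot for NR2B expression and for p-ERK1/2 relative to total ERK. Data are means ± S.E.M., n = 3, compared against control and NMDA-treated groups.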

Data set [8] shares this target. In words: Antagonist activity at NR2B NMDA receptor in human SH-SY5Y cells assessed as inhibition of NMDA-induced intracellular Ca2+ influx at 10 uM incubated for 3 hrs prior to fluo-3AM dye addition for 30 mins followed by NMDA addition and measured every 5 secs by laser scanning confocal microscopic analysis. The data set is classed as cell-based. The essentials: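 SH-SY5Y cells were loaded with fluo-3 AM, and cytoplasmic Ca²⁺ was followed as green fluorescence by laser scanning confocal microscopy over time. NMDA was added at 2 mM final to cells with or without compound pretreatment; n = 9 cells per group.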

Data set [9] can be described thus: Half life in human liver microsomes at 10 uM preincubated for 10 mins followed by NADPH addition and measured up to 60 mins. It counts as ADME, microsome. Summed up: as §1
The subject of data set [10] is SH-SY5Y. In words: Down regulation of NMDA-induced NR2B level in human SH-SY5Y cells at 0.1 to 10 uM preincubated for 6 hrs followed by NMDA addition and measured after 30 mins by Western blot analysis. It counts as functional, cell-based. Summed up:
as §2

The source made the active and inactive calls. The rule behind the calls is not given here.

Sequence of Glutamate receptor ionotropic, NMDA 2B (Homo sapiens) (Q13224 27-1484 limits assumed): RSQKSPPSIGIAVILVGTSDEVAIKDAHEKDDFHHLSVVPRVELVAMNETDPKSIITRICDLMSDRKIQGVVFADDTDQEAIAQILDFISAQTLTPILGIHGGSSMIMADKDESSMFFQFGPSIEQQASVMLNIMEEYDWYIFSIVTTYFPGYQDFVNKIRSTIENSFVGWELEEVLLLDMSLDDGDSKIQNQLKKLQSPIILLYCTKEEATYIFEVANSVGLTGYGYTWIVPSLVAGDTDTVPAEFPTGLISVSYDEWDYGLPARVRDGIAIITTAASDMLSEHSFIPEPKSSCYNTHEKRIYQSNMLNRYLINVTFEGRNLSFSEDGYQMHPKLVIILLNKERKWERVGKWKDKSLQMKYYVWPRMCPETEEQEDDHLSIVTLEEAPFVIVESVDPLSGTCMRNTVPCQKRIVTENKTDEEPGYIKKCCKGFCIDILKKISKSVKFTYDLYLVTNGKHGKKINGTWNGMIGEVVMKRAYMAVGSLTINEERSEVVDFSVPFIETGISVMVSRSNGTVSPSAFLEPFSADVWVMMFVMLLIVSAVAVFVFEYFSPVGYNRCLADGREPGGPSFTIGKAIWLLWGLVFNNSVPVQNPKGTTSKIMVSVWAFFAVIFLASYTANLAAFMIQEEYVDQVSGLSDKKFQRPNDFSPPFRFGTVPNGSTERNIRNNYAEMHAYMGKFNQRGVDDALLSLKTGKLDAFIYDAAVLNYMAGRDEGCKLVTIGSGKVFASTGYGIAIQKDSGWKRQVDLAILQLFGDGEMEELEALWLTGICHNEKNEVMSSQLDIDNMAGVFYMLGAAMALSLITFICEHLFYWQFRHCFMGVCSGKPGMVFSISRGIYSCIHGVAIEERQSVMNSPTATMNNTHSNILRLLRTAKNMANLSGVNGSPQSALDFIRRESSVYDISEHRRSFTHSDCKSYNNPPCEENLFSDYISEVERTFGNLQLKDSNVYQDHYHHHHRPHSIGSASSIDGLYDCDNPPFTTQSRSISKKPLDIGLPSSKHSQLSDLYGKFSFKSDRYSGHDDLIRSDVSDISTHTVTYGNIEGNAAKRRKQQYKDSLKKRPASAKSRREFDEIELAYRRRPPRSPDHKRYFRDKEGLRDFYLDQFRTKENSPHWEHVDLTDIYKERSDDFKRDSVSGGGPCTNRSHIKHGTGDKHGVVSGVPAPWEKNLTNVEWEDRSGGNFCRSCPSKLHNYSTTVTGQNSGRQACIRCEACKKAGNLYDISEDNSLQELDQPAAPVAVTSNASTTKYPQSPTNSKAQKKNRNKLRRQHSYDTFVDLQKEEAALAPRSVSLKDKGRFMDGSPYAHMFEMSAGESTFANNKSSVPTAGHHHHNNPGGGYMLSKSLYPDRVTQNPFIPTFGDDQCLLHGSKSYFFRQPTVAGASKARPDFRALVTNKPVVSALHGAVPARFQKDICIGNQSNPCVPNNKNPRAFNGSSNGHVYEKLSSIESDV

For `O=C(NCCc1ccc(O)cc1)[C@@H]1CCC2=Nc3ccc(Br)cc3CN21`, the microsomal CLint at 10 µM in data set [1] worked out at 46.3 µL/min/mg. For the same molecule, the viability at 0.1 µM with SH-SY5Y [2] came to 75.8%. Besides, in the data set with SH-SY5Y [3], the viability at 10 µM came to 84.4%. The remaining at 1 h, 10 µM in data set [4] is 99.3%. Moreover, the Activity in the data set with SH-SY5Y [5] worked out at 78.6%. The viability at 1 µM with SH-SY5Y [6] is 80%. Moreover, the inhibition entry in [7] and in data set [8] was “Active” in each case. The half-life at 10 µM in [9] was 29.9 min. Moreover, the outcome with SH-SY5Y [10] was Active.

Take `COc1ccc(CCNC(=O)[C@@H]2CCC3=Nc4ccccc4CN32)cc1`: the viability at 0.1 µM in the data set on SH-SY5Y [2] turned out to be 73%. The viability at 10 µM in the data set with SH-SY5Y [3] came out at 75.1%. In the data set on SH-SY5Y [5], the Activity is on record as 60%. In addition, the viability at 1 µM with SH-SY5Y [6] came out at 81%.

On to `N=C(NCc1ccc(O)cc1)[C@@H]1CCC2=Nc3ccccc3CN21`, for which the viability at 0.1 µM in the data set with SH-SY5Y [2] is 61.6%. The viability at 10 µM in the data set with SH-SY5Y [3] worked out at 70.2%. For the same molecule, the Activity in the data set with SH-SY5Y [5] stood at 64.3%. In the data set with SH-SY5Y [6], the viability at 1 µM was found to be 69.2%.

For the molecule `O=C(NCc1ccc(O)cc1)[C@@H]1CCC2=Nc3ccc(Br)cc3CN21`, the viability at 0.1 µM with SH-SY5Y [2] amounted to 69%. In addition, in the data set with SH-SY5Y [3], the viability at 10 µM came out at 76%. Further, the Activity in the data set with SH-SY5Y [5] turned out to be 60%. Also, the viability at 1 µM with SH-SY5Y [6] was found to be 73.5%.

As for `O=C(NCc1ccc(F)cc1)[C@@H]1CCC2=Nc3ccc(Br)cc3CN21`, in the data set on SH-SY5Y [2], the viability at 0.1 µM turned out to be 64.8%. Moreover, the viability at 10 µM in the data set with SH-SY5Y [3] was 70.4%. For the same molecule, in the data set with SH-SY5Y [5], the Activity is on record as 60.1%. In addition, the viability at 1 µM in the data set with SH-SY5Y [6] worked out at 70.4%.

Consider `COc1ccc(CNC(=N)[C@@H]2CCC3=Nc4ccccc4CN32)cc1`, for which the viability at 0.1 µM in the data set with SH-SY5Y [2] stood at 64.8%. Besides, the viability at 10 µM in the data set on SH-SY5Y [3] is 66.1%. The Activity in the data set with SH-SY5Y [5] is 56.9%. In addition, the viability at 1 µM in the data set on SH-SY5Y [6] stood at 65.8%.

On to `O=C(OCc1ccccc1)[C@@H]1CCC2=Nc3ccccc3CN21`, for which the viability at 0.1 µM in the data set with SH-SY5Y [2] was 61%. Besides, the viability at 10 µM with SH-SY5Y [3] is 66.1%. Moreover, the Activity in the data set on SH-SY5Y [5] is reported as 57.4%. Besides, the viability at 1 µM in the data set on SH-SY5Y [6] worked out at 65.5%.

For the molecule `O=C(NCCCc1ccccc1)[C@H]1CCC2=Nc3ccccc3CN21`, in the data set on SH-SY5Y [2], the viability at 0.1 µM worked out at 62.2%. In addition, in the data set on SH-SY5Y [3], the viability at 10 µM is 70.2%. The Activity in the data set with SH-SY5Y [5] stood at 42%. For the same molecule, in the data set on SH-SY5Y [6], the viability at 1 µM was found to be 71.6%.

Regarding `C[C@@H]([C@@H](O)c1ccc(O)cc1)N1CCC(Cc2ccccc2)CC1` [(S)-IFENPRODIL], the microsomal CLint at 10 µM in data set [1] is 109 µL/min/mg. For the same molecule, the viability at 0.1 µM in the data set with SH-SY5Y [2] came to 71%. In the data set with SH-SY5Y [3], the viability at 10 µM is 79.5%. For the same molecule, the remaining at 1 h, 10 µM in [4] is 87.3%. Besides, in the data set with SH-SY5Y [5], the Activity was 65.1%. Besides, in the data set on SH-SY5Y [6], the viability at 1 µM was 72.7%. This molecule had a half-life at 10 µM in data set [9] of 12.8 min.

For the molecule `O=C(NCCCc1ccccc1)[C@H]1CCC2=Nc3ccc(Br)cc3CN21`, the viability at 0.1 µM in the data set on SH-SY5Y [2] was found to be 58.1%. In the data set on SH-SY5Y [3], the viability at 10 µM is 65.4%. Moreover, the Activity with SH-SY5Y [5] is recorded as 44.1%. Moreover, in the data set on SH-SY5Y [6], the viability at 1 µM is 72.1%.

Consider `O=C(NCCCc1ccccc1)[C@@H]1CCC2=Nc3ccc(Br)cc3CN21`, for which, in the data set on SH-SY5Y [2], the viability at 0.1 µM came to 69.1%. Also, the viability at 10 µM in the data set on SH-SY5Y [3] came out at 66.1%. The Activity in the data set on SH-SY5Y [5] turned out to be 42.2%. Moreover, the viability at 1 µM with SH-SY5Y [6] is 76.6%.

`COc1ccc(CNC(=O)[C@H]2CCC3=Nc4ccccc4CN32)cc1`: the viability at 0.1 µM in the data set with SH-SY5Y [2] turned out to be 66.6%. The viability at 10 µM in the data set on SH-SY5Y [3] was 76.2%. Besides, the Activity with SH-SY5Y [5] turned out to be 58.4%. Besides, the viability at 1 µM in the data set with SH-SY5Y [6] was 70.7%.

Consider `Cc1ccc(CNC(=O)[C@@H]2CCC3=Nc4ccccc4CN32)cc1`, for which the viability at 0.1 µM in the data set with SH-SY5Y [2] came out at 66.2%. Besides, the viability at 10 µM in the data set with SH-SY5Y [3] came out at 72.5%. The Activity in the data set on SH-SY5Y [5] stood at 54.5%. Further, the viability at 1 µM in the data set on SH-SY5Y [6] worked out at 73.4%.

With `O=C(NCc1ccc(O)cc1)[C@H]1CCC2=Nc3ccccc3CN21`, the viability at 0.1 µM in the data set on SH-SY5Y [2] was 65.2%. The viability at 10 µM with SH-SY5Y [3] is 64.2%. For the same molecule, the Activity in the data set with SH-SY5Y [5] came out at 60.9%. In the data set with SH-SY5Y [6], the viability at 1 µM stood at 68%.

Consider `O=C(NCCc1ccccc1)[C@@H]1CCC2=Nc3ccccc3CN21`, for which the viability at 0.1 µM in the data set on SH-SY5Y [2] was 73.7%. For the same molecule, the viability at 10 µM in the data set with SH-SY5Y [3] stood at 80%. The Activity in the data set with SH-SY5Y [5] worked out at 57.5%. The viability at 1 µM in the data set on SH-SY5Y [6] was determined as 77.6%.

Turning to `COc1ccc(COC(=O)[C@@H]2CCC3=Nc4ccccc4CN32)cc1`, the microsomal CLint at 10 µM in [1] amounted to 1180 µL/min/mg. For the same molecule, the viability at 0.1 µM in the data set with SH-SY5Y [2] amounted to 61.4%. For the same molecule, the viability at 10 µM with SH-SY5Y [3] was found to be 65.3%. Moreover, in data set [4], the remaining at 1 h, 10 µM was found to be 3.2%. Besides, in the data set with SH-SY5Y [5], the Activity is 63.6%. Also, the viability at 1 µM in the data set with SH-SY5Y [6] worked out at 64.1%. For the same molecule, the half-life at 10 µM in [9] is 1.2 min.

As to `O=C(NCCc1ccc(O)cc1)[C@H]1CCC2=Nc3ccccc3CN21`, the viability at 0.1 µM in the data set on SH-SY5Y [2] came to 65.2%. Moreover, the viability at 10 µM with SH-SY5Y [3] was 70.5%. Moreover, the Activity in the data set with SH-SY5Y [5] turned out to be 68%. Also, the viability at 1 µM in the data set with SH-SY5Y [6] is 80.7%.

With `O=C(NCc1ccc(F)cc1)[C@@H]1CCC2=Nc3ccccc3CN21`, in the data set with SH-SY5Y [2], the viability at 0.1 µM was 67.1%. In addition, in the data set on SH-SY5Y [3], the viability at 10 µM turned out to be 78.9%. Besides, the Activity in the data set on SH-SY5Y [5] was 63.2%. The viability at 1 µM in the data set with SH-SY5Y [6] was 72.6%.

For `COc1ccc(CNC(=O)[C@@H]2CCC3=Nc4ccccc4CN32)cc1`, the viability at 0.1 µM with SH-SY5Y [2] turned out to be 68.1%. For the same molecule, in the data set with SH-SY5Y [3], the viability at 10 µM turned out to be 74.1%. In the data set with SH-SY5Y [5], the Activity is reported as 64.4%. Also, in the data set on SH-SY5Y [6], the viability at 1 µM worked out at 71.8%.

Take `O=C(Nc1ccc(O)cc1)[C@H]1CCC2=Nc3ccccc3CN21`: the viability at 0.1 µM in the data set on SH-SY5Y [2] came out at 65.6%. The viability at 10 µM with SH-SY5Y [3] amounted to 69.6%. Besides, the Activity in the data set with SH-SY5Y [5] was determined as 73.3%. Also, the viability at 1 µM with SH-SY5Y [6] stood at 67.2%.
